Test results published in ChEMBL document CHEMBL1144097, “Triterpene trimers from Maytenus scutioides: cycloaddition compounds?” (J Nat Prod, 1999).
Calls of active or inactive are those of the source.

Columns and labels:
[1] = tested on: Pseudomonas aeruginosa; assay: Antibacterial activity against Pseudomonas aeruginosa AK 958 upto 40 ug/mL by disk diffusion test; format: functional, organism-based
In short: (§1)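 Agar disk diffusion test. Bacterial strains were maintained on Nutrient Agar and the Candida albicans yeast on Sabouraud Agar, both at 37 °C.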

[2] = tested on: Paenibacillus alvei; assay: Antibacterial activity against Bacillus alvei CECT 2 upto 40 ug/mL by disk diffusion test; format: functional, organism-based; in short: as §1
[3] = tested on: Escherichia coli; assay: Antibacterial activity against Escherichia coli CECT 99 upto 40 ug/mL by disk diffusion test; format: functional, organism-based; in short: as §1
[4] = tested on: HEp-2; assay: Cytotoxicity against human Hep2 cells upto 40 ug/mL by MTT reduction assay; format: functional, cell-based
In short: (§2)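 Cells were grown as monolayers in DMEM with 10% newborn calf serum and 1% penicillin-streptomycin mixture. They were kept at 37 °C, 5% CO2 and 90% humidity. Viability was read by colorimetric MTT reduction.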

[5] = tested on: Salmonella sp.; assay: Antibacterial activity against Salmonella sp. CECT 456 upto 40 ug/mL by disk diffusion test; format: functional, organism-based; in short: as §1
[6] = tested on: Staphylococcus warneri; assay: Antibacterial activity against Staphylococcus warneri CECT 236 upto 40 ug/mL by disk diffusion test; format: functional, organism-based; in short: as §1
[7] = tested on: Staphylococcus aureus; assay: Antibacterial activity against Staphylococcus aureus ATCC 6538 upto 40 ug/mL by disk diffusion test; format: functional, organism-based; in short: as §1
[8] = tested on: Bacillus pumilus; assay: Antibacterial activity against Bacillus pumilus CECT 29 upto 40 ug/mL by disk diffusion test; format: functional, organism-based; in short: as §1
[9] = tested on: Bacillus subtilis; assay: Antibacterial activity against Bacillus subtilis CECT 39 upto 40 ug/mL by disk diffusion test; format: functional, organism-based; in short: as §1
[10] = tested on: Staphylococcus epidermidis; assay: Antibacterial activity against Staphylococcus epidermidis CECT 232 upto 40 ug/mL by disk diffusion test; format: functional, organism-based; in short: as §1
[11] = tested on: Candida albicans; assay: Antifungal activity against Candida albicans UBC 1 upto 40 ug/mL by disk diffusion test; format: functional, organism-based; in short: as §1
[12] = tested on: Micrococcus luteus; assay: Antibacterial activity against Micrococcus luteus CECT 241 upto 40 ug/mL by disk diffusion test; format: functional, organism-based; in short: as §1
[13] = tested on: Bacillus cereus; assay: Antibacterial activity against Bacillus cereus CECT 496 upto 40 ug/mL by disk diffusion test; format: functional, organism-based; in short: as §1
[14] = tested on: Proteus mirabilis; assay: Antibacterial activity against Proteus mirabilis CECT 170 upto 40 ug/mL by disk diffusion test; format: functional, organism-based; in short: as §1
[15] = tested on: Priestia megaterium; assay: Antibacterial activity against Bacillus megaterium CECT 44 upto 40 ug/mL by disk diffusion test; format: functional, organism-based; in short: as §1
[16] = tested on: Hafnia alvei; assay: Antibacterial activity against Enterobacter hafniae CECT 400 upto 40 ug/mL by disk diffusion test; format: functional, organism-based; in short: as §1
[17] = tested on: HeLa; assay: Cytotoxicity against human HeLa cells upto 40 ug/mL by MTT reduction assay; format: functional, cell-based; in short: as §2
[18] = tested on: Staphylococcus; assay: Antibacterial activity against Staphylococcus albus SAB C1 upto 40 ug/mL by disk diffusion test; format: functional, organism-based; in short: as §1
[19] = tested on: Staphylococcus saprophyticus; assay: Antibacterial activity against Staphylococcus saprophyticus CECT 235 upto 40 ug/mL by disk diffusion test; format: functional, organism-based; in short: as §1
[20] = tested on: Klebsiella pneumoniae; assay: Antibacterial activity against Klebsiella pneumoniae CECT 367 upto 40 ug/mL by disk diffusion test; format: functional, organism-based; in short: as §1
[21] = tested on: Salmonella typhimurium; assay: Antibacterial activity against Salmonella Typhimurium UBC 2 upto 40 ug/mL by disk diffusion test; format: functional, organism-based; details: Salmonella enterica subsp. enterica serovar Typhimurium; in short: as §1

Measured: Activity

COC(=O)[C@]1(C)CC[C@]2(C)CC[C@]3(C)C4=CC=C5C(=CC(=O)[C@@]6(O)Oc7c(cc8c(c7C)[C@H]7Oc9c(cc%10c(c9C)CCC9[C@@]%10(C)CC[C@@]%10(C)[C@@H]%11C[C@](C)(C(=O)OC)CC[C@]%11(C)CC[C@]9%10C)O[C@H]7C7[C@@]8(C)CC[C@@]8(C)[C@@H]9C[C@](C)(C(=O)OC)CC[C@]9(C)CC[C@]78C)O[C@@]56C)[C@]4(C)CC[C@@]3(C)[C@@H]2C1 (stereo partly specified)
inactive: all assays above
